MIC and Activity data for 8 molecules are collected here from ChEMBL document CHEMBL1142406, “2-Heteroarylimino-5-benzylidene-4-thiazolidinones analogues of 2-thiazolylimino-5-benzylidene-4-thiazolidinones with antimicrobial activity: synthesis and structure-activity relationship” (2008).

Values after ≈ are worked out from the molar mass of the structure shown. Active and inactive are the calls of the source. The rule behind the calls is not given here.

One assay has as its system Streptococcus agalactiae. Description: Antimicrobial activity against Streptococcus agalactiae by broth dilution technique. The format is functional. The method in brief: (§1)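 Broth dilution in Mueller Hinton Broth. Compounds are dissolved in DMSO (never above 1% v/v final) and serially diluted. MIC is the lowest concentration giving complete growth inhibition.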
(In general: Broth dilution looks for growth in wells or tubes with falling amounts of substance.)

Assay [1] has as its system Staphylococcus aureus. Briefly: Antimicrobial activity against penicillin-resistant Staphylococcus aureus by broth dilution technique. The format is functional. The method in brief:
(§2)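 Broth dilution in Mueller Hinton Broth with compounds predissolved in DMSO (at most 1% v/v). Final concentrations ranged from 100 to 0.0015, and the inoculum was 5.10⁴ bacteria/mL. Plates were incubated at 37 °C for 24 h. MIC was taken as the lowest concentration giving complete growth inhibition.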

The subject of assay [2] is Candida tropicalis. Briefly: Antimicrobial activity against Candida tropicalis ATCC 1369 by broth dilution technique. The format is functional. The method in brief: (§3)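 Fungi are tested by Sabouraud Liquid Medium dilution. Compounds are in DMSO, with DMSO at most 1% v/v final. Inoculum is 1×10³ fungi/mL, incubated 48 h at 30 °C. MIC is the lowest concentration completely inhibiting growth. For MFC, 100 µL of clear mixtures is subcultured into 1 mL fresh medium and read after 48 h at 30 °C.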

For another assay, the system named is Streptococcus pyogenes. Briefly: Antimicrobial activity against Streptococcus pyogenes by broth dilution technique. The format is functional. The method in brief: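 Tryptose Phosphate Broth dilution. Compounds are dissolved in DMSO, with DMSO at most 1% v/v final. MIC is taken as the lowest concentration with complete growth inhibition.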
The subject of assay [3] is Aspergillus niger. Description: Antimicrobial activity against Aspergillus niger ATCC 6275 by broth dilution technique. It counts as functional. The method in brief: as §3
For a further assay, the system named is Priestia megaterium. Briefly: Antimicrobial activity against Bacillus megaterium by broth dilution technique. It counts as functional. The method in brief: as §1
For the next assay, the system named is Enterococcus faecium. Briefly: Antimicrobial activity against Streptococcus faecium by broth dilution technique. It counts as functional. Put shortly:
as §1

A further assay deals with Bacillus thuringiensis. Briefly: Antimicrobial activity against Bacillus thuringiensis var. kurstaki BGSC 4D1 by broth dilution technique. The format is functional. As to conditions: serovar kurstaki. The method in brief: as §1
Assay [4] has as its system Staphylococcus epidermidis. Briefly: Antimicrobial activity against penicillin-resistant Staphylococcus epidermidis by broth dilution technique. It counts as functional. Put shortly:
as §2

The test system of a further assay is Micrococcus luteus. Briefly: Antimicrobial activity against Sarcina lutea by broth dilution technique. It counts as functional. The method in brief:
as §1

Assay [5] has as its system Staphylococcus aureus. Briefly: Antimicrobial activity against Staphylococcus aureus ATCC 25923 by broth dilution technique. The format is functional. Put shortly:
as §1

Assay [6] deals with Staphylococcus haemolyticus. Description: Antimicrobial activity against Staphylococcus haemolyticus by broth dilution technique. The format is functional. Put shortly:
as §1

For the next assay, the system named is Bacillus subtilis. Description: Antimicrobial activity against Bacillus subtilis ATCC 6633 by broth dilution technique. The format is functional. Put shortly: as §1
Another assay concerns Enterococcus faecalis. Briefly: Antimicrobial activity against Streptococcus faecalis by broth dilution technique. The format is functional. Put shortly: as §1
Assay [7] relates to Staphylococcus epidermidis. Briefly: Antimicrobial activity against Staphylococcus epidermidis ATCC 12228 by broth dilution technique.
Another assay concerns Haemophilus influenzae. Description: Antimicrobial activity against Haemophilus influenzae by broth dilution technique. The format is functional. The method in brief: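 Haemophilus Test Medium broth dilution. Compounds in DMSO are added to final dilutions, with DMSO at most 1% v/v. MIC is the lowest concentration completely inhibiting growth.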
The test system of assay [8] is Saccharomyces cerevisiae. Description: Antimicrobial activity against Saccharomyces cerevisiae ATCC 9763 by broth dilution technique. It counts as functional. Put shortly:
as §3

Assay [9] deals with Aspergillus niger. Description: Antimicrobial activity against Aspergillus niger ATCC 6275 upto 100 ug/ml by broth dilution technique. The format is functional, organism-based. The method in brief: as §3
In assay [10] the test system is Saccharomyces cerevisiae. Description: Antimicrobial activity against Saccharomyces cerevisiae ATCC 9763 upto 100 ug/ml by broth dilution technique. It counts as functional, organism-based. Put shortly: as §3
For another assay, the system named is Escherichia coli. Description: Antimicrobial activity against Escherichia coli SPA27 upto 100 ug/ml by broth dilution technique. It counts as functional, organism-based. Put shortly: as §1
Assay [11] has as its system Candida tropicalis. Description: Antimicrobial activity against Candida tropicalis ATCC 1369 upto 100 ug/ml by broth dilution technique. It counts as functional, organism-based. The method in brief: as §3

For `O=C1CS/C(=N/c2nc3ccccc3s2)N1`, the MIC is above 100 µg/mL with Streptococcus agalactiae; 25 µg/mL (≈ 100 µM) against Staphylococcus aureus [1]; 50 µg/mL (≈ 201 µM) against Candida tropicalis [2]; above 100 µg/mL with Streptococcus pyogenes; 25 µg/mL (≈ 100 µM) against Aspergillus niger [3]; 25 µg/mL (≈ 100 µM) against Priestia megaterium. Besides, the MIC against Enterococcus faecium is above 100 µg/mL; in the assay with Bacillus thuringiensis, 25 µg/mL (≈ 100 µM); in assay [4], 100 µg/mL (≈ 401 µM); against Micrococcus luteus it was 50 µg/mL (≈ 201 µM); against Staphylococcus aureus [5], 25 µg/mL (≈ 100 µM); in assay [6], 50 µg/mL (≈ 201 µM). The MIC against Bacillus subtilis was 12 µg/mL (≈ 48.1 µM); against Enterococcus faecalis, above 100 µg/mL; in assay [7], 100 µg/mL (≈ 401 µM); with Haemophilus influenzae, 0.7 µg/mL (≈ 2.81 µM); against Saccharomyces cerevisiae [8] it was 50 µg/mL (≈ 201 µM).
On to `O=C1N/C(=N\c2nc3ccccc3s2)S/C1=C\c1cccc(Cl)c1`, for which the MIC against Streptococcus agalactiae is above 100 µg/mL; with Staphylococcus aureus [1] it was 25 µg/mL (≈ 67.2 µM); against Streptococcus pyogenes, above 100 µg/mL; in the assay with Priestia megaterium it was 12 µg/mL (≈ 32.3 µM); against Enterococcus faecium, above 100 µg/mL; with Bacillus thuringiensis, 6 µg/mL (≈ 16.1 µM). In addition, the MIC is 12 µg/mL (≈ 32.3 µM) in assay [4]; 12 µg/mL (≈ 32.3 µM) against Micrococcus luteus; 25 µg/mL (≈ 67.2 µM) against Staphylococcus aureus [5]; above 100 µg/mL in assay [6]; 12 µg/mL (≈ 32.3 µM) against Bacillus subtilis; above 100 µg/mL in the assay with Enterococcus faecalis. In addition, the results for the MIC (in assay [7]; against Haemophilus influenzae) were 6 µg/mL (≈ 16.1 µM) and above 100 µg/mL, respectively. Also, the outcome in the assay on Aspergillus niger [9], in the assay with Saccharomyces cerevisiae [10], with Escherichia coli and in the assay on Candida tropicalis [11] was inactive.
Turning to `CC1(C)S[C@@H]2[C@H](NC(=O)[C@H](N)c3ccccc3)C(=O)N2[C@H]1C(=O)O` [AMPICILLIN], the MIC was 0.03 µg/mL (≈ 0.0859 µM) in the assay with Streptococcus agalactiae; 25 µg/mL (≈ 71.5 µM) in the assay with Staphylococcus aureus [1]; 0.007 µg/mL (≈ 0.02 µM) against Streptococcus pyogenes; 0.07 µg/mL (≈ 0.2 µM) against Priestia megaterium; 100 µg/mL (≈ 286 µM) against Enterococcus faecium; 50 µg/mL (≈ 143 µM) in the assay on Bacillus thuringiensis. Besides, the MIC amounted to 25 µg/mL (≈ 71.5 µM) in assay [4]; 0.0015 µg/mL (≈ 0.00429 µM) in the assay on Micrococcus luteus; 0.07 µg/mL (≈ 0.2 µM) against Staphylococcus aureus [5]; 0.03 µg/mL (≈ 0.0859 µM) in assay [6]; 0.007 µg/mL (≈ 0.02 µM) against Bacillus subtilis; 0.7 µg/mL (≈ 2 µM) in the assay on Enterococcus faecalis. The values for the MIC (in [7]; against Haemophilus influenzae) were 3 µg/mL (≈ 8.59 µM) and 0.07 µg/mL (≈ 0.2 µM), respectively. For the same molecule, the result with Aspergillus niger [9], with Saccharomyces cerevisiae [10], in the assay with Escherichia coli and with Candida tropicalis [11] was inactive.
`O=C1N/C(=N/c2nsc3ccccc23)S/C1=C\c1cccc([N+](=O)[O-])c1`: the MIC against Streptococcus agalactiae is above 100 µg/mL; against Staphylococcus aureus [1], above 100 µg/mL; against Streptococcus pyogenes, above 100 µg/mL; against Priestia megaterium, 0.7 µg/mL (≈ 1.83 µM); in the assay with Enterococcus faecium, above 100 µg/mL; in the assay with Bacillus thuringiensis, 1.5 µg/mL (≈ 3.92 µM). Also, the MIC (in assay [4]; in the assay with Micrococcus luteus; against Staphylococcus aureus [5]; in [6]; in the assay with Bacillus subtilis; with Enterococcus faecalis) was above 100 µg/mL each time. The MIC was above 100 µg/mL in assay [7] and 3 µg/mL (≈ 7.84 µM) in the assay with Haemophilus influenzae. Also, the result in the assay on Aspergillus niger [9], in the assay on Saccharomyces cerevisiae [10], in the assay with Escherichia coli and in the assay with Candida tropicalis [11] was inactive.
Consider `COc1cc(/C=C2\S/C(=N/c3nc4ccccc4s3)NC2=O)ccc1O`, for which the MIC in the assay on Streptococcus agalactiae was above 100 µg/mL; with Staphylococcus aureus [1] it was 6 µg/mL (≈ 15.6 µM); against Streptococcus pyogenes it was above 100 µg/mL; against Priestia megaterium it was 12 µg/mL (≈ 31.3 µM); against Enterococcus faecium, above 100 µg/mL; against Bacillus thuringiensis it was 6 µg/mL (≈ 15.6 µM). In addition, the MIC in [4] was 12 µg/mL (≈ 31.3 µM); in the assay with Micrococcus luteus, 12 µg/mL (≈ 31.3 µM); against Staphylococcus aureus [5] it was 6 µg/mL (≈ 15.6 µM); in [6] it was above 100 µg/mL; in the assay with Bacillus subtilis, above 100 µg/mL; against Enterococcus faecalis, above 100 µg/mL. The MIC in assay [7] is 6 µg/mL (≈ 15.6 µM); in the assay with Haemophilus influenzae, above 100 µg/mL. In addition, the result with Aspergillus niger [9], with Saccharomyces cerevisiae [10], in the assay on Escherichia coli and in the assay with Candida tropicalis [11] was inactive.
Regarding `O=C1N/C(=N\c2nccs2)S/C1=C\c1cccc(Cl)c1`, the MIC in the assay on Streptococcus agalactiae came to 1.5 µg/mL (≈ 4.66 µM); in the assay on Staphylococcus aureus [1] it was 0.7 µg/mL (≈ 2.18 µM); in the assay with Streptococcus pyogenes, 12 µg/mL (≈ 37.3 µM); in the assay on Priestia megaterium it was 0.15 µg/mL (≈ 0.466 µM); in the assay on Enterococcus faecium, 3 µg/mL (≈ 9.32 µM); with Bacillus thuringiensis, 1.5 µg/mL (≈ 4.66 µM). The MIC turned out to be 1.5 µg/mL (≈ 4.66 µM) in assay [4]; 1.5 µg/mL (≈ 4.66 µM) in the assay on Micrococcus luteus; 1.5 µg/mL (≈ 4.66 µM) with Staphylococcus aureus [5]; 3 µg/mL (≈ 9.32 µM) in [6]; 0.3 µg/mL (≈ 0.932 µM) in the assay with Bacillus subtilis; 50 µg/mL (≈ 155 µM) with Enterococcus faecalis. The values for the MIC (in assay [7]; against Haemophilus influenzae) were 1.5 µg/mL (≈ 4.66 µM) and 0.3 µg/mL (≈ 0.932 µM), respectively. The outcome in the assay with Aspergillus niger [9], in the assay on Saccharomyces cerevisiae [10], in the assay on Escherichia coli and in the assay with Candida tropicalis [11] was inactive.
`O=C1N/C(=N\c2nc3ccccc3s2)S/C1=C\c1ccccc1Cl`: the MIC in the assay with Streptococcus agalactiae was above 100 µg/mL; in the assay on Staphylococcus aureus [1] it was 12 µg/mL (≈ 32.3 µM); against Streptococcus pyogenes it was 25 µg/mL (≈ 67.2 µM); in the assay on Priestia megaterium it was 12 µg/mL (≈ 32.3 µM); against Enterococcus faecium, above 100 µg/mL; in the assay on Bacillus thuringiensis it was 12 µg/mL (≈ 32.3 µM). Besides, the MIC in assay [4] was 25 µg/mL (≈ 67.2 µM); against Micrococcus luteus it was 12 µg/mL (≈ 32.3 µM); against Staphylococcus aureus [5] it was 12 µg/mL (≈ 32.3 µM); in assay [6], above 100 µg/mL; against Bacillus subtilis, 12 µg/mL (≈ 32.3 µM); against Enterococcus faecalis, above 100 µg/mL. The values for the MIC (in [7]; in the assay with Haemophilus influenzae) were 12 µg/mL (≈ 32.3 µM) and above 100 µg/mL, respectively. Further, the result in the assay with Aspergillus niger [9], in the assay on Saccharomyces cerevisiae [10], with Escherichia coli and in the assay on Candida tropicalis [11] was inactive.
As for `O=C1N/C(=N\c2nccs2)S/C1=C\c1ccccc1`, the MIC is 3 µg/mL (≈ 10.4 µM) against Streptococcus agalactiae; 25 µg/mL (≈ 87 µM) in the assay with Staphylococcus aureus [1]; above 100 µg/mL with Streptococcus pyogenes; 0.7 µg/mL (≈ 2.44 µM) against Priestia megaterium; 25 µg/mL (≈ 87 µM) with Enterococcus faecium; 3 µg/mL (≈ 10.4 µM) with Bacillus thuringiensis. Moreover, the MIC in [4] was found to be 50 µg/mL (≈ 174 µM); against Micrococcus luteus, 3 µg/mL (≈ 10.4 µM); against Staphylococcus aureus [5], 3 µg/mL (≈ 10.4 µM); in assay [6] it was 6 µg/mL (≈ 20.9 µM); against Bacillus subtilis, 0.7 µg/mL (≈ 2.44 µM); with Enterococcus faecalis, 25 µg/mL (≈ 87 µM). For the same molecule, the MIC was found to be 6 µg/mL (≈ 20.9 µM) in [7] and 0.7 µg/mL (≈ 2.44 µM) in the assay on Haemophilus influenzae. Besides, the outcome with Aspergillus niger [9], with Saccharomyces cerevisiae [10], in the assay on Escherichia coli and in the assay on Candida tropicalis [11] was inactive.
